pIC50: −log10 of the molar value. Values after ≈ are worked out from the molar mass of the structure shown.
Tests used:
[1] = Metabolic stability in rat liver microsome assessed as elimination half life at 0.1 uM in presence of NADPH incubated upto 60 mins by LC-MS/MS analysis; format: ADME; details: liver microsomes, read-out: beta t1/2
Method in brief: (§1)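 Compound at 0.1 μM final, in 0.01% DMSO with 0.005% BSA. Incubated with rat or human liver microsomes at 0.33 mg/mL in 0.1 M Tris-HCl, pH 7.4, with 5 mM MgCl₂ and 1 mM NADPH, at 37 °C. Samples at 0, 7, 17, 30 and 60 min quenched with cold methanol and analysed by LC-MS/MS. Half-life, Cl_int and MF% derived as previously described.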

[2] = Clearance in Sprague-Dawley rat at 4 mg/kg, iv measured upto 24 hrs by LC-MS/MS analysis; format: ADME, organism-based; details: in vivo
Method in brief: (§2)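 Male Sprague-Dawley rats, n = 3 per group, single intravenous dose. For 4 mg/kg: 180–280 g rats, vehicle 5% DMSO + 5% EtOH + 40% PEG300 + 50% saline, blood from the retrobulbar vein at 0.05–24 h. For 5 and 20 mg/kg: 180–300 g rats, vehicle 5% DMSO + 5% solutol + 90% saline, sampled at 0.083–24 h. Plasma quantified by LC/MS/MS. Parameters from mean plasma concentration by noncompartmental analysis; values are mean ± standard deviation.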

Escherichia coli [3] = assay: Antibacterial activity against ESBL-producing multidrug resistant Escherichia coli assessed as reduction in bacterial growth incubated for 18 to 20 hrs by CLSI based microdilution method; format: functional; details: time 18-20 hrs
Method in brief: (§3)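 Broth microdilution per CLSI. Compounds dissolved in DMSO (levofloxacin and meropenem in water) as 64 μg/mL stock, then serial twofold dilutions in broth giving 64 to 0.008 μg/mL. […] Clinical isolates tested as several strains per group; racemic GP-1 served as positive control; values given as MIC ranges.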

[4] = MRT in Sprague-Dawley rat at 4 mg/kg, iv measured upto 24 hrs by LC-MS/MS analysis; format: ADME, organism-based; details: in vivo; method in brief: as §2
Pseudomonas aeruginosa [5] = assay: Antibacterial activity against wild type Pseudomonas aeruginosa ATCC 27853 assessed as reduction in bacterial growth incubated for 18 to 20 hrs by CLSI based microdilution method; format: functional; details: time 18-20 hrs
Method in brief: (§4)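 CLSI broth microdilution. Compounds in DMSO (levofloxacin and meropenem in water), serial twofold dilutions in broth, 64 to 0.008 μg/mL. […] Results reported as MIC ranges across strains.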

[6] = Metabolic stability in rat liver microsome assessed as intrinsic clearance at 0.1 uM in presence of NADPH incubated upto 60 mins by LC-MS/MS analysis; format: ADME; details: microsomes, 1 h; method in brief: as §1
Klebsiella pneumoniae [7] = assay: Antibacterial activity agains wild type Klebsiella pneumoniae ATCC BAA-1705 assessed as reduction in bacterial growth incubated for 18 to 20 hrs by CLSI based microdilution method; format: functional; details: time 18-20 hrs; method in brief: as §4
[8] = target: Voltage-gated inwardly rectifying potassium channel KCNH2 (Homo sapiens, UniProt Q12809); assay: Inhibition of hERG potassium channel assessed as […] at -80 mV holding potential incubated for 120 seconds by whole cell-automated voltage clamp analysis assay; format: toxicity
Voltage-gated inwardly rectifying potassium channel KCNH2, sequence (Q12809 whole entry): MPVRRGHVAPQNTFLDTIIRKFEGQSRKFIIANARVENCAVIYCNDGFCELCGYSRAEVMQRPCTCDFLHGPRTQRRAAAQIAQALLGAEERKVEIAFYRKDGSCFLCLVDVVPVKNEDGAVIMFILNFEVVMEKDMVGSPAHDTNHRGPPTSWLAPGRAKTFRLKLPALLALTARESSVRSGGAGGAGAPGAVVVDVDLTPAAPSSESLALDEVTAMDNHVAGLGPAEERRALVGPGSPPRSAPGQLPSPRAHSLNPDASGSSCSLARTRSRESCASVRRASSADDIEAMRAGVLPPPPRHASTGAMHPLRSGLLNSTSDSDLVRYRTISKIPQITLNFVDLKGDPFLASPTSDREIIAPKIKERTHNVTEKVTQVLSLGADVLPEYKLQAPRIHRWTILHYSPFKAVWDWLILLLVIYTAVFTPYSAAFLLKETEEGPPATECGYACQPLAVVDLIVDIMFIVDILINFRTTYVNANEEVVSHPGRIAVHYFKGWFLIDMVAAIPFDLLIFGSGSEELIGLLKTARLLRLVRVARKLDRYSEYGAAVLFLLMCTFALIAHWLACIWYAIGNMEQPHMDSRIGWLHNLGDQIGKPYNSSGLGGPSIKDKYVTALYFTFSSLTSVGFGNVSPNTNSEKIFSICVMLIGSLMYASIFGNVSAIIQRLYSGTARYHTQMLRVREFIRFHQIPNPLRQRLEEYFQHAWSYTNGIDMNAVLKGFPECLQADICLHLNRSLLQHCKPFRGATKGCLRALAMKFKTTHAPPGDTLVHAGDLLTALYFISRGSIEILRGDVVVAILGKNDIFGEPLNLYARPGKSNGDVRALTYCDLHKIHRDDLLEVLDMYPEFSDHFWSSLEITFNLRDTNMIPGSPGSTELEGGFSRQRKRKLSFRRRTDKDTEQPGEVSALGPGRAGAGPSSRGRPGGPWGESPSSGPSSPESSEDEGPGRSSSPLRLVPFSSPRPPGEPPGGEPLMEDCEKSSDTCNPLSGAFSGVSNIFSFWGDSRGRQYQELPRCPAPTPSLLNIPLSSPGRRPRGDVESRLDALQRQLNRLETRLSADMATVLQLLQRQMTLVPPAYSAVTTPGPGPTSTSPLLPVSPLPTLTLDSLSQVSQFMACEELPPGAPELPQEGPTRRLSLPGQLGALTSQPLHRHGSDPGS
Method in brief: (§5)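 Automated whole-cell patch clamp, holding potential −80 mV. Voltage protocol applied every 20 s. Baseline set with external solution containing 0.1% DMSO and stabilised 3 min. Compound applied until steady state, at least 3 min, then washout. Maximum tested concentration 40 μM, or 3 μM for cisapride as positive control.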

Pseudomonas aeruginosa [9] = assay: Antibacterial activity against multidrug resistant Pseudomonas aeruginosa strains 15 1 to 3 assessed as reduction in bacterial growth incubated for 18 to 20 hrs by CLSI based microdilution method; format: functional; details: time 18-20 hrs; method in brief: as §3
Acinetobacter baumannii [10] = assay: Antibacterial activity against wild type Acinetobacter baumannii NCTC 13304 assessed as reduction in bacterial growth incubated for 18 to 20 hrs by CLSI based microdilution method; format: functional; details: time 18-20 hrs; method in brief: as §3
[11] = test system: Staphylococcus epidermidis; assay: Antibacterial activity against methicillin-sensitive Staphylococcus epidermidis strains 15 1 to 4 assessed as reduction in bacterial growth incubated for 18 to 20 hrs by CLSI based microdilution method; format: functional; details: time 18-20 hrs; method in brief: as §3
[12] = Elimination half life in Sprague-Dawley rat at 4 mg/kg, iv measured upto 24 hrs by LC-MS/MS analysis; format: ADME, organism-based; details: in vivo, read-out: beta t1/2 (converted); method in brief: as §2
Staphylococcus aureus [13] = assay: Antibacterial activity against methicillin-sensitive Staphylococcus aureus strains 15 1 to 4 assessed as reduction in bacterial growth incubated for 18 to 20 hrs by CLSI based microdilution method; format: functional; details: time 18-20 hrs; method in brief: as §3
[14] = AUC (0 to infinity) in Sprague-Dawley rat at 4 mg/kg, iv measured upto 24 hrs by LC-MS/MS analysis; format: ADME, organism-based; design: time < 24 hrs, dose 4 mg/kg, route iv; details: in vivo; method in brief: as §2
[15] = Metabolic stability in human liver microsome assessed as intrinsic clearance at 0.1 uM in presence of NADPH incubated upto 60 mins by LC-MS/MS analysis; format: ADME; details: microsomes, 1 h; method in brief: as §1
Pseudomonas aeruginosa [16] = assay: Antibacterial activity against IMP4-producing multidrug resistant Pseudomonas aeruginosa assessed as reduction in bacterial growth incubated for 18 to 20 hrs by CLSI based microdilution method; format: functional; details: time 18-20 hrs; method in brief: as §3
Acinetobacter baumannii [17] = assay: Antibacterial activity agains OXA23-producing multidrug resistant Acinetobacter baumannii assessed as reduction in bacterial growth incubated for 18 to 20 hrs by CLSI based microdilution method; format: functional; details: time 18-20 hrs; method in brief: as §3
Klebsiella pneumoniae [18] = assay: Antibacterial activity against KPC2-producing multidrug resistant Klebsiella pneumoniae assessed as reduction in bacterial growth incubated for 18 to 20 hrs by CLSI based microdilution method; format: functional; details: time 18-20 hrs; method in brief: as §3
[19] = Metabolic stability in human liver microsome assessed as metabolic bioavailability at 0.1 uM in presence of NADPH incubated upto 60 mins by LC-MS/MS analysis; format: ADME; details: liver microsomes; method in brief: as §1
[20] = Volume of distribution at the steady state in Sprague-Dawley rat at 4 mg/kg, iv measured upto 24 hrs by LC-MS/MS analysis; format: ADME, organism-based; details: in vivo, read-out: Vdss; method in brief: as §2
Escherichia coli [21] = assay: Antibacterial activity against Escherichia coli ATCC 35218 strains 15 1 to 3 assessed as reduction in bacterial growth incubated for 18 to 20 hrs by CLSI based microdilution method; format: functional; details: time 18-20 hrs; method in brief: as §4
[22] = Metabolic stability in human liver microsome assessed as elimination half life at 0.1 uM in presence of NADPH incubated upto 60 mins by LC-MS/MS analysis; format: ADME; details: liver microsomes, read-out: beta t1/2; method in brief: as §1
Escherichia coli [23] = assay: Antibacterial activity against multidrug resistant wild type Escherichia coli ATCC BAA-2340 assessed as reduction in bacterial growth incubated for 18 to 20 hrs by CLSI based microdilution method; format: functional; details: time 18-20 hrs; method in brief: as §3
Klebsiella pneumoniae [24] = assay: Antibacterial activity agains wild type Klebsiella pneumoniae ATCC BAA-2470 assessed as reduction in bacterial growth incubated for 18 to 20 hrs by CLSI based microdilution method; format: functional; details: time 18-20 hrs; method in brief: as §3
Escherichia coli [25] = assay: Antibacterial activity against multidrug resistant wild type Escherichia coli NCTC 13353 assessed as reduction in bacterial growth incubated for 18 to 20 hrs by CLSI based microdilution method; format: functional; details: time 18-20 hrs; method in brief: as §3
[26] = target: hERG (KCNH2) potassium channel (Homo sapiens, UniProt Q12809); assay: Inhibition of hERG potassium channel assessed as maximum inhibition rate at 40 uM at -80 mV holding potential incubated for 120 seconds by whole cell-automated voltage clamp analysis assay relative to control; format: toxicity; details: time 120 sec; method in brief: as §5
hERG (KCNH2) potassium channel, sequence (Q12809 whole entry): as above

[27] = Metabolic stability in rat liver microsome assessed as metabolic bioavailability at 0.1 uM in presence of NADPH incubated upto 60 mins by LC-MS/MS analysis; format: ADME; details: liver microsomes; method in brief: as §1
Escherichia coli [28] = assay: Antibacterial activity against ESBL-producing Escherichia coli ATCC 35218 strains 15 1 to 3 assessed as reduction in bacterial growth incubated for 18 to 20 hrs by CLSI based microdilution method; format: functional; details: time 18-20 hrs; method in brief: as §4
[29] = test system: Staphylococcus epidermidis; assay: Antibacterial activity against methicillin-resistant Staphylococcus epidermidis strains 15 1 to 4 assessed as reduction in bacterial growth incubated for 18 to 20 hrs by CLSI based microdilution method; format: functional; details: time 18-20 hrs; method in brief: as §3
Staphylococcus aureus [30] = assay: Antibacterial activity against methicillin-resistant Staphylococcus aureus strains 15 1 to 4 assessed as reduction in bacterial growth incubated for 18 to 20 hrs by CLSI based microdilution method; format: functional; details: time 18-20 hrs; method in brief: as §3

## CCCC(CN)=C1CN(c2nc(Oc3cnc(C)nc3)nc3[nH]c4c(NC)cc(F)cc4c23)C1
[1]
  half-life at 0.1 µM: 0.415 h
[2]
  clearance: 86.8 mL/min/kg
Escherichia coli [3]
  MIC: 1 µg/mL (≈ 2.16 µM)
[4]
  MRT: 4.4 h
Pseudomonas aeruginosa [5]
  MIC: 4 µg/mL (≈ 8.65 µM)
[6]
  CLH: 84.4 mL/min/g
Klebsiella pneumoniae [7]
  MIC: 8 µg/mL (≈ 17.3 µM)
[8]
  pIC50: 4.29
Pseudomonas aeruginosa [9]
  MIC: 2 µg/mL (≈ 4.32 µM)
Acinetobacter baumannii [10]
  MIC: 1 µg/mL (≈ 2.16 µM)
[11]
  MIC: < 0.008 µg/mL
[12]
  half-life: 4.7 h
Staphylococcus aureus [13]
  MIC: < 0.008 µg/mL
[14]
  AUC(0-inf): 778 ng·h/mL
[15]
  CLH: 44.3 mL/min/g
Pseudomonas aeruginosa [16]
  MIC: 4 µg/mL (≈ 8.65 µM)
Acinetobacter baumannii [17]
  MIC: 0.5 µg/mL (≈ 1.08 µM)
Klebsiella pneumoniae [18]
  MIC: 4 µg/mL (≈ 8.65 µM)
[19]
  Fh at 1 h, 0.1 µM: 30.7%
[20]
  Vd: 22.5 L/kg
Escherichia coli [21]
  MIC: 0.06 µg/mL (≈ 0.13 µM)
[22]
  half-life at 0.1 µM: 0.792 h
Escherichia coli [23]
  MIC: 1 µg/mL (≈ 2.16 µM)
Klebsiella pneumoniae [24]
  MIC: 4 µg/mL (≈ 8.65 µM)
Escherichia coli [25]
  MIC: 0.5 µg/mL (≈ 1.08 µM)
[26]
  inhibition at 2 min, 40 µM: 50.6%
[27]
  Fh at 1 h, 0.1 µM: 34.5%
Escherichia coli [28]
  MIC: 0.125 µg/mL (≈ 0.27 µM)

## CNc1cc(F)cc2c1[nH]c1nc(Oc3cnc(C)nc3)nc(N3CCC(=C(C)CN)CC3)c12
Pseudomonas aeruginosa [9]
  MIC: > 8 µg/mL
[11]
  MIC: 0.03 µg/mL (≈ 0.0649 µM)
Staphylococcus aureus [13]
  MIC: 0.125 µg/mL (≈ 0.27 µM)
[29]
  MIC: < 0.008 µg/mL
Staphylococcus aureus [30]
  MIC: 0.125 µg/mL (≈ 0.27 µM)
Escherichia coli [21]
  MIC: 0.25 µg/mL (≈ 0.541 µM)
Escherichia coli [28]
  MIC: 2 µg/mL (≈ 4.32 µM)

## CNc1cc(F)cc2c1[nH]c1nc(Oc3cnc(C)nc3)nc(N3CC(=CCN)C3)c12
Pseudomonas aeruginosa [9]
  MIC: ≥ 16 µg/mL
[11]
  MIC: 0.25 µg/mL (≈ 0.595 µM)
Staphylococcus aureus [13]
  MIC: 0.5 µg/mL (≈ 1.19 µM)
[29]
  MIC: 0.25 µg/mL (≈ 0.595 µM)
Staphylococcus aureus [30]
  MIC: 0.5 µg/mL (≈ 1.19 µM)
Escherichia coli [21]
  MIC: 0.5 µg/mL (≈ 1.19 µM)
Escherichia coli [28]
  MIC: 8 µg/mL (≈ 19 µM)

## CCC(CN)=C1CN(c2nc(C#N)nc3[nH]c4c(NC)cc(F)cc4c23)C1
Pseudomonas aeruginosa [9]
  MIC: 16 µg/mL (≈ 43.8 µM)
[11]
  MIC: 0.25 µg/mL (≈ 0.684 µM)
Staphylococcus aureus [13]
  MIC: 2 µg/mL (≈ 5.47 µM)
[29]
  MIC: 0.5 µg/mL (≈ 1.37 µM)
Staphylococcus aureus [30]
  MIC: 2 µg/mL (≈ 5.47 µM)
Escherichia coli [21]
  MIC: 0.25 µg/mL (≈ 0.684 µM)
Escherichia coli [28]
  MIC: 0.5 µg/mL (≈ 1.37 µM)

## CNc1cc(F)cc2c1[nH]c1nc(Oc3cnc(C)nc3)nc(N3CC(=C(F)CN)C3)c12
[8]
  pIC50: < 4.40
Pseudomonas aeruginosa [9]
  MIC: > 16 µg/mL
[11]
  MIC: 0.125 µg/mL (≈ 0.285 µM)
Staphylococcus aureus [13]
  MIC: 0.015 µg/mL (≈ 0.0342 µM)
[29]
  MIC: 0.015 µg/mL (≈ 0.0342 µM)
Staphylococcus aureus [30]
  MIC: 0.015 µg/mL (≈ 0.0342 µM)
Escherichia coli [21]
  MIC: 0.06 µg/mL (≈ 0.137 µM)
[26]
  inhibition at 2 min, 40 µM: 3.2%
Escherichia coli [28]
  MIC: 0.25 µg/mL (≈ 0.57 µM)

## CCC(CN)=C1CN(c2nc(Sc3ccc(Br)cn3)nc3[nH]c4c(NC)cc(F)cc4c23)C1
Pseudomonas aeruginosa [9]
  MIC: > 16 µg/mL
[11]
  MIC: 0.25 µg/mL (≈ 0.473 µM)
Staphylococcus aureus [13]
  MIC: 1 µg/mL (≈ 1.89 µM)
[29]
  MIC: 0.25 µg/mL (≈ 0.473 µM)
Staphylococcus aureus [30]
  MIC: 0.5 µg/mL (≈ 0.946 µM)
Escherichia coli [21]
  MIC: > 1 µg/mL
Escherichia coli [28]
  MIC: > 2 µg/mL
